These results are taken from ChEMBL document CHEMBL1770075, “Thermal solvent-free synthesis of novel pyrazolyl chalcones and pyrazolines as potential antimicrobial agents” (2011).

≈ marks a conversion by molar mass, not a printed value.

The test system of experiment [1] is Candida albicans. Nature of the experiment: Antifungal activity against Candida albicans after 48 hrs by Halo zone test. In kind it is functional.
The test system of experiment [2] is Aspergillus fumigatus. Nature of the experiment: Antifungal activity against Aspergillus fumigatus after 48 hrs by Halo zone test. In kind it is functional.
Experiment [3] concerns Trichophyton mentagrophytes. Nature of the experiment: Antifungal activity against Trichophyton mentagrophytes after 48 hrs by Halo zone test. It counts as functional.
In experiment [4] the test system is Talaromyces marneffei. As to the kind of experiment: Antifungal activity against Penicillium marneffei after 48 hrs by Halo zone test. It counts as functional.
The subject of experiment [5] is Candida albicans. As to the kind of experiment: Antifungal activity against Candida albicans after 48 hrs. In kind it is functional. The essentials:
(§1)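 Broth with two-fold serial dilutions of compound was inoculated with 1.6 × 10⁴–6 × 10⁴ c.f.u/ml and incubated at 35 °C. MIC is the lowest concentration that arrests growth. For MFC, 0.1 ml was spread on agar, colonies were counted after 48 h at 35 °C, and the endpoint was the lowest concentration killing 99.9%.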

Experiment [6] deals with Aspergillus fumigatus. As to the kind of experiment: Antifungal activity against Aspergillus fumigatus after 48 hrs. It counts as functional. The essentials:
as §1

Experiment [7] concerns Trichophyton mentagrophytes. As to the kind of experiment: Antifungal activity against Trichophyton mentagrophytes after 48 hrs. In kind it is functional. The gist of the method: as §1
Experiment [8] concerns Talaromyces marneffei. Nature of the experiment: Antifungal activity against Penicillium marneffei after 48 hrs. It counts as functional. The gist of the method:
as §1

A further experiment deals with Streptococcus pyogenes. As to the kind of experiment: Antibacterial activity against clinical isolate of Streptococcus pyogenes after 24 hrs at 30 ug by Halo zone test. The conditions noted are these: read-out: DIZ.
In experiment [9] the test system is Staphylococcus aureus. As to the kind of experiment: Antibacterial activity against methicillin-resistant Staphylococcus aureus at 30 ug after 24 hrs by Halo zone test. The conditions noted are these: read-out: DIZ.
Another experiment has as its system Klebsiella pneumoniae. Nature of the experiment: Antibacterial activity against clinical isolate of Klebsiella pneumoniae at 30 ug after 24 hrs by Halo zone test. As to conditions: read-out: DIZ.
For experiment [10], the system named is Staphylococcus aureus. Nature of the experiment: Bactericidal activity against methicillin-resistant Staphylococcus aureus after 18 to 24 hrs by colony counting method. It counts as functional. The gist of the method:
(§2)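 Colonies were counted after 18–24 h at 35 °C. MBC is the lowest concentration that kills 99.9% of the inoculum.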

Experiment [11] concerns Pseudomonas aeruginosa. As to the kind of experiment: Bactericidal activity against Pseudomonas aeruginosa ATCC 27853 after 18 to 24 hrs by colony counting method. It counts as functional. The gist of the method: as §2
The test system of the next experiment is Escherichia coli. Nature of the experiment: Bactericidal activity against Escherichia coli ATCC 25922 after 18 to 24 hrs by colony counting method. It counts as functional. The essentials: as §2
Experiment [12] has as its system Pseudomonas aeruginosa. Nature of the experiment: microbe, parasite or virus in culture. The conditions noted are these: ATCC 27853, 24 h, read-out: DIZ.

By MFC is commonly meant the smallest concentration meeting the test's criterion for killing the fungus. Low values mean more potent killing, high ones less potent killing. The MIC is the lowest concentration that inhibits growth of the organism. Low values mean inhibition by little substance, high ones a need for much substance. As usually defined, the MBC is the smallest concentration meeting the test's criterion for killing. Lower therefore signals greater bactericidal potency.

As for `OC(Cn1cncn1)(Cn1cncn1)c1ccc(F)cc1F` [FLUCONAZOLE], the “diameter of the inhibition zone (DIZ)” value is recorded as 20 mm in the experiment with Candida albicans [1], 20 mm with Aspergillus fumigatus [2], 19 mm in experiment [3] and 18 mm in the experiment on Talaromyces marneffei [4]. Also, the MFC (with Candida albicans [5]; in the experiment on Aspergillus fumigatus [6]; in experiment [7]; against Talaromyces marneffei [8]) was 12.5 µg/mL (≈ 40.8 µM) in each case. Besides, the MIC was found to be 6.25 µg/mL (≈ 20.4 µM) with Candida albicans [5], 6.5 µg/mL (≈ 21.2 µM) against Aspergillus fumigatus [6], 6.25 µg/mL (≈ 20.4 µM) in experiment [7] and 6.5 µg/mL (≈ 21.2 µM) with Talaromyces marneffei [8].
Consider `O=C(O)c1cn(C2CC2)c2cc(N3CCNCC3)c(F)cc2c1=O` [CIPROFLOXACIN], for which the zone of inhibition at 30 µg/disc with Streptococcus pyogenes was 24 mm; with Staphylococcus aureus [9] it was 25 mm; with Klebsiella pneumoniae it was 18 mm; with Pseudomonas aeruginosa [12], 32 mm. Besides, the MBC with Staphylococcus aureus [10] turned out to be 50 µg/mL (≈ 151 µM); with Pseudomonas aeruginosa [11], 25 µg/mL (≈ 75.4 µM); in the experiment with Escherichia coli, 50 µg/mL (≈ 151 µM).
